Screening results: PubChem BioAssay, several laboratories
SKN-1 block: C. elegans SKN-1 inhibition; C. elegans VP596 Pgst-4::GFP/RFP ratio, acrylamide-induced, 24 h; inhibition, % at 21.8 µM; 360,000 tested, 0.49% active;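 active means interference check ratio from 0.5 to 1.5 plus GFP to RFP signal ratio inhibition reaching or exceeding a fixed threshold, cut at about 30% in these data, passing the limit was not always enough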
PG9 binder: small molecules binding HIV-1 gp120 antibody PG9; 360,000 tested, 0.43% active; TR-FRET gp120-PG9 antibody binding; inhibition, % at 6.7 µM; in the data active means inhibition above about 8.5%
MT1-MMP act inh: MT1-MMP (human) activation inhibition | HT1080 RFP-PRO-GFP cells, GFP/RFP ratio fluorescence, overnight; percent of plate control window, DMSO zero | GFP/RFP ratio change, % at 20 µM | 360,000 tested, 0.061% active;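 active means GFP/RFP ratio change of at least 30% with cell ATP level not reduced by more than half and red fluorescence within 50% of control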
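Test system: HT1080 cells expressing an RFP-PRO-GFP fluorescent reporter construct / Compound dosing: single-point 20 µM compound, 1% DMSO / Schedule: cells overnight before dosing, compound overnight, 37 °C, 5% CO2 / Evaluation: GFP/RFP fluorescence ratio / Control set: DMSO and RFP-L50D-GFP cell wells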
NR2E3 ag-1: activates human photoreceptor nuclear receptor NR2E3; AID 2300; GST-NR2E3/biotin-RetCOR TR-FRET, 1536-well; 320,000 tested, 0.12% active; inhibition of corepressor binding, % at 4.78 µM;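 active means percent inhibition above the cutoff of mean plus 3 SD of all tested compounds, set per screening campaign, cut at about 20% in these data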;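 further: 0% = DMSO wells and 100% = biotin wells as full block of FRET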
Target sequence (Q9Y5X4 whole entry, looked up): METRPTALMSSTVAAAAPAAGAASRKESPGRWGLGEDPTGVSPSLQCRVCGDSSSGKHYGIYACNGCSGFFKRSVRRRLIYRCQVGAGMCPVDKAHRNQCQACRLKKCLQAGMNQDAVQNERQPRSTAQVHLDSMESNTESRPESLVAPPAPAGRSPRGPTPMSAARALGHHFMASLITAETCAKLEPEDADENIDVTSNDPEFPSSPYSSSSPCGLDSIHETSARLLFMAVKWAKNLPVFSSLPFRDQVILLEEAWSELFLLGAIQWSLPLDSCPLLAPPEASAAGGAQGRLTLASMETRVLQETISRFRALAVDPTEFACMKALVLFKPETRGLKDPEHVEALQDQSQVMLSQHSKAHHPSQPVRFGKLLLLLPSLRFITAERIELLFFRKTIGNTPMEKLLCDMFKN
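Assay system: NR2E3–RetCOR corepressor complex. Quantity: 1.35 nM GST-NR2E3. Buffer or medium: pH 7.5 Tris-based buffer. Reagent: biotinylated RetCOR corepressor at 7 nM final. Schedule: 5 h at 4 °C. Detection: TR-FRET, emission read at 617 and 671 nm. Replicates: one well per compound, singlicate testing.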
Rev-erbA mod: modulators of human Rev-erb alpha DNA binding; AID 1259318; 370,000 tested, 0.79% active; Rev-erbα–FITC-DNA binding, fluorescence polarization, 90 min; activity, % at 10 µM;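 active means activity above about 14%, limit read from the data; passing the limit was not always enough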;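 further: 0% = DMSO wells with 35 nM protein and 100% = DMSO wells with 750 nM protein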
NR2E3 ag-2: activates human NR2E3 receptor; CHO-S Gal4-NCOR/VP16-NR2E3 two-hybrid, luciferase; inhibition of corepressor binding, % at 3.98 µM; 360,000 tested, 0.35% active;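 active means inhibition above the mean of all tested compounds plus 3 SD, cut at about 70% in these data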;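 further: 0% = DMSO with NR2E3 transfected cells and 100% = cells lacking NR2E3 construct; higher means lower luciferase signal from less NR2E3 corepressor binding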
NR2E3 ag confirm: confirmation of human NR2E3 agonists. shares compounds with NR2E3 ag-2. CHO-S mammalian two-hybrid NR2E3-NCOR, luciferase luminescence. inhibition, % at 3.98 µM. 2,300 tested, 51% active. AID 624378;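 active means average inhibition above a cutoff equal to the mean inhibition of all tested compounds plus one SD, cut at about 70% in these data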;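 further: 0% = DMSO in NR2E3 cells and 100% = DMSO in cells lacking NR2E3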
VP16 counter: GAL4-VP16 reporter inhibition in NR2E3 agonist counterscreen | shares compounds with NR2E3 ag-2 | CHO-S GAL4-VP16 luciferase reporter, luminescence | inhibition, % at 3.98 µM | 2,300 tested, 29% active | AID 624379;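 active means mean inhibition above a cutoff equal to the average over all tested compounds plus one standard deviation, cut at about 70% in these data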;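 further: luciferase from a UAS reporter driven by GAL4-VP16 transactivation; 0% = DMSO with VP16-transfected cells and 100% = DMSO with cells lacking VP16; higher means less reporter light so more repression of VP16 activity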
Active calls of the source: *; · = no result given. Hits are enriched below; roughly 1.9% of the tested compounds scored in any of these assays.

SMILES | SKN-1 block | PG9 binder | MT1-MMP act inh | NR2E3 ag-1 | Rev-erbA mod | NR2E3 ag-2 | NR2E3 ag confirm | VP16 counter
CCCCNc1ccc2c(c1)OC[C@@H](Cc1ccccc1)NS2(=O)=O | · | -1 | · | · | -1 | · | · | ·
CCCCCCn1c2c(c(=N)c3c1CCC3)CCC2 | 3 | -2 | -14 | 0 | 1 | 11 | · | ·
COc1cccc(OC)c1OCCCCCc1c(C)n[nH]c1C | 9 | 1 | 4 | 3 | -2 | 53 | 25 | 7
CC(=O)c1cc(-c2csc(C=O)c2)c(=O)n2c1CCC2 | · | · | · | · | -1 | · | · | ·
Cc1cc(C)nc(-n2nc(C)cc2Nc2ccccc2)n1 | -3 | 1 | 0 | -3 | -2 | 111* | 12 | 6
CN(NC(=O)C(=O)NCc1ccco1)C(=O)NC1CCCCC1 | · | -1 | · | · | -6 | · | · | ·
CC(=NNc1nc2ccccc2s1)c1ccncn1 | 5 | -2 | 5 | · | -3 | 63 | -208 | -203
Cc1ccc(S(=O)(=O)NCc2ccncc2)cc1C | 3 | 1 | -5 | 4 | -1 | 62 | 92* | 76*
C[C@H]1CN(C(=O)OC(C)(C)C)CCN1c1ccc(N2CC[C@@H](O)C2)c(C#N)c1 | · | -1 | · | · | -3 | · | · | ·
Cc1cc(C)n2nc(SCC(=O)c3cc(C)n(-c4cc(C)on4)c3C)nc2n1 | 0 | -1 | -6 | 2 | -1 | 92* | 94* | 81*
O=C1NC(=O)C(c2ccc(F)cc2)N1 (stereo not given) | 21 | 2 | 0 | 4 | 3 | 107* | -5 | 7
COCCn1c(C)cc(C(=O)COc2ccc(C)nc2[N+](=O)[O-])c1C | 1 | -3 | -5 | 0 | 1 | 63 | 77* | 44
O=C(NNS(=O)(=O)c1ccc(F)cc1F)C1Cc2c(ccc3ccccc23)O1 (stereo not given) | 20 | -3 | 7 | 3 | 5 | 61 | 85* | 72*
CC(=O)N1N=C(c2ccc(Cl)cc2)CC1c1ccco1 (stereo not given) | 11 | -1 | -4 | 0 | -3 | -13 | · | ·
O=C(NNc1ccccc1)C(=O)NNS(=O)(=O)c1ccc([N+](=O)[O-])cc1 | -10 | -5 | 0 | -2 | -5 | 58 | 53 | 26
c1ccc(-c2nc3ccccn3c2NC2CCCC2)nc1 | 18 | -2 | 4 | -2 | 0 | 60 | 9 | -19
COc1ccc(C)cc1NC(=O)NC1CC(=O)N(c2ccc3c(c2)OCCO3)C1 (stereo not given) | -11 | 0 | -3 | · | 2 | 72* | 78* | 11
Cc1csc(NC(=O)Cc2nn(C)c(=O)c3ccccc23)n1 | 1 | -1 | -3 | 2 | -1 | 68 | 65 | 54
Cc1cc(C)c(C#N)c(SCc2nnc(-c3ccccc3)o2)n1 | 5 | 0 | -2 | -3 | 1 | 88* | 73* | 38
Cc1ccc(NC(=O)O/N=C/c2ccc(F)cc2)cc1 | 12 | -1 | -4 | 4 | -3 | -102 | · | ·
COc1ccc(C2CCc3cc4c(cc3C2=NO)OCO4)cc1OC (stereo not given) | -6 | -2 | 3 | · | -2 | 67 | 39 | 44
COc1cc2c(cc1OC)[C@@]1(c3ccccc3)CCCC[C@H]1[C@@H]2NC(=O)C(F)(F)F | · | 0 | · | · | -4 | · | · | ·
